The results in this text go back to ChEMBL document CHEMBL2021821, “N-phosphonocarbonylpyrrolidine derivatives of guanine: a new class of bi-substrate inhibitors of human purine nucleoside phosphorylase” (J Med Chem, 2012).

The target of test [1] is T1, Purine nucleoside phosphorylase (Homo sapiens, UniProt P00491).
T1 sequence (P00491 whole entry): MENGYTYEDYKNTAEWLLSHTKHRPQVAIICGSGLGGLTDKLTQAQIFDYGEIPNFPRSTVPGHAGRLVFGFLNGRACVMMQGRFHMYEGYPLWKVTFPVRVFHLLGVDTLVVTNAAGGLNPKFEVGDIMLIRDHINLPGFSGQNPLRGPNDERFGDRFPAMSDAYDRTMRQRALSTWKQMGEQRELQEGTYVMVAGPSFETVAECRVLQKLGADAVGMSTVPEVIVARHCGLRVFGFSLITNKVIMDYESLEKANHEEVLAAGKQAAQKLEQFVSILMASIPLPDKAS
Kind of test: Competitive inhibition of PNP in human SU-DHL-1 cells using MSEG as substrate by Dixon-plot analysis. The class given is cell-based.

The target in test [2] is T1, Purine nucleoside phosphorylase. Put plainly: Competitive inhibition of PNP in human HBL2 cells using MSEG as substrate by Dixon-plot analysis. The class given is cell-based.
The target is the same in test [3]. Put plainly: Competitive inhibition of PNP in human CML cells obtained from patients using MSEG as substrate by Dixon-plot analysis. The class given is cell-based.
Test [4] has the same target. Kind of test: Competitive inhibition of PNP in human Jurkat cells using MSEG as substrate by Dixon-plot analysis. The class given is cell-based.
Test [5] shares this target. Kind of test: Competitive inhibition of PNP in human PBMC using MSEG as substrate by Dixon-plot analysis.
Test [6] shares this target. Kind of test: Competitive inhibition of PNP in human K562 cells using MSEG as substrate by Dixon-plot analysis. It is filed as cell-based.
For test [7] the target is unchanged. Put plainly: Competitive inhibition of PNP in human RPMI8226 cells using MSEG as substrate by Dixon-plot analysis. The class given is cell-based, RPMI-8226.
The target is the same in test [8]. Put plainly: Competitive inhibition of PNP in human DoHH2 cells using MSEG as substrate by Dixon-plot analysis. It is filed as cell-based.
Test [9] shares this target. Kind of test: Competitive inhibition of human recombinant PNP using MSEG as substrate by Dixon-plot analysis. In outline:
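Human recombinant PNP. Assay mix was 50 mM Tris pH 7.5 with MESG at 40 or 80, constant 500 phosphate and inhibitor 0–500 nM. Enzyme addition started phosphorolysis, read at 360 nm for 5–7 min from initial rates. Ki was taken from Dixon plots (1/v vs [I]) over three independent measurements.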

For test [10] the target is unchanged. Put plainly: Competitive inhibition of PNP in human MINO cells using MSEG as substrate by Dixon-plot analysis. It is filed as cell-based.
For test [11] the target is unchanged. Put plainly: Competitive inhibition of PNP in human HBL2 tumor cells using MSEG as substrate by Dixon-plot analysis. The class given is cell-based.
Test [12] has the same target. Put plainly: Competitive inhibition of PNP in human AML cells obtained from patients using MSEG as substrate by Dixon-plot analysis. The class given is cell-based.
Test [13] shares this target. Put plainly: Competitive inhibition of PNP in human MC116 cells using MSEG as substrate by Dixon-plot analysis. The class given is cell-based.
Test [14] has the same target. Kind of test: Competitive inhibition of PNP in human OPM2 cells using MSEG as substrate by Dixon-plot analysis. It is filed as cell-based, OPM-2.
Test [15] has the same target. Kind of test: Inhibition of human recombinant PNP using MSEG as substrate preincubated with inhibitor within 10 to 20 mins measured after 5 mins by HPLC analysis. In outline: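 Recombinant human PNP (0.002 units) preincubated with inhibitor (0–250 nM) in 50 mM Tris pH 7.5 at 20 C for 0, 10 or 20 min. Then phosphate (final 500 µM) and MESG (final 20 µM) added; incubated 2 and 5 min at 25 C, aliquots quenched with HCl. MESG phosphorolysis measured by HPLC; activity expressed relative to no-inhibitor assays.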

As for `Nc1nc2c(ncn2[C@H]2CCN(C(=O)P(=O)(O)O)C2)c(=O)[nH]1`, the Ki stood at 38 nM in test [1]; 98 nM in [2]; 77 nM in test [3]; 16 nM in test [4]; 20 nM in test [5]; 60 nM in test [6]. Besides, the Ki stood at 50 nM in test [7]; 50 nM in [8]; 25 nM in test [9]; 30 nM in test [10]; 100 nM in test [11]; 60 nM in [12]. The results for the inhibitory constant (Ki) in test [13] and in [14] were 50 nM and 78 nM, respectively.
On to `Nc1nc2c(ncn2[C@@H]2CN(C(=O)P(=O)(O)O)C[C@@H]2O)c(=O)[nH]1`, for which the Ki in test [1] is 11 nM; in [2], 16 nM; in [3] it was 14 nM; in [4], 10 nM; in test [5], 10 nM; in test [6] it was 10 nM. Further, the inhibition constant Ki turned out to be 20 nM in test [7]; 6 nM in [8]; 7 nM in test [9]; 10 nM in test [10]; 24 nM in test [11]; 12 nM in test [12]. In addition, the inhibition constant Ki amounted to 11 nM in [13] and 16 nM in test [14]. Moreover, the 50% inhibitory concentration (IC50) in test [15] was found to be 10 nM.
